Legend:
[1] = system: Nucleic Acid; experiment: Apparent binding constant with polynucleotide Poly (dAT)2 complex measured by fluorescence assay; format: nucleic-acid assay; conditions: in the assay text read “calf thymus DNA” for “polynucleotide Poly (dAT)2 complex”
How it was run: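 Ethidium displacement by fluorescence: excitation 515 nm, emission read over 550-700 nm, [ethidium]/[DNA] molar ratio 12.6:10, drug 0.01-100 µM in BPE buffer pH 7.1. C50 for ethidium displacement taken from a fitted curve; Kapp = (1.26 µM/C50) × K_ethidium, with K_ethidium = 10⁷ M^-1.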

[2] = system: PC-3; experiment: Cytotoxicity towards human prostate cancer PC 3 cell line was determined; format: functional, cell-based
How it was run: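 PC 3 cells kept in RPMI 1640 with 10% FCS were seeded at 3 × 10⁴ cells/well. After 3 days they were serum-starved for 24 h, then stimulated with 10 ng/mL EGF plus transferrin 50 ng/mL and selenium 50 pg/mL, with compounds added. Growth was read by MTT colorimetry after a further 72 h.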

[3] = system: Nucleic Acid; experiment: Relative DNA binding affinity was determined as difference in melting temperature (delta Tm) with the polynucleotide Poly (dAT)2 complex and alone Poly (dAT)2; format: nucleic-acid assay
[4] = system: Nucleic Acid; experiment: Apparent binding constant with calf thymus DNA measured by fluorescence assay

SMILES	K app [1]	IC50 [2]	ΔTm [3]	K app [4]
COc1cc2nc3c(c4c2c(c1OC)NCC4)Cc1ccccc1-3	3100 M⁻¹	> 1 µM	0 °C	–
COc1cc2nc3c(c4c2c(c1OC)N(C(=O)CN1CCN(C)CC1)CC4)Cc1cc(OCCN)ccc1-3	503000 M⁻¹	> 1 µM	19.6 °C	–
COc1cc2nc3c(c4c2c(c1OC)N(C(C)=O)CC4)Cc1ccccc1-3	–	> 1 µM	–	–
COc1cc2nc3c(c4c2c(c1OC)N(C(C)=O)CC4)Cc1cc(OCCCN)ccc1-3	–	> 1 µM	6 °C	293000 M⁻¹
COc1ccc2c(c1)Cc1c-2nc2cc(OC)c(OC)c3c2c1CCN3C(C)=O	–	> 1 µM	–	–
COc1cc2nc3c(c4c2c(c1OC)NCC4)Cc1cc(OCCCN)ccc1-3	6.13e+06 M⁻¹	> 1 µM	15.8 °C	–
COc1cc2nc3c(c4c2c(c1OC)N(C(=O)CN1CCN(C)CC1)CC4)Cc1cc(OCCCN2CCN(C)CC2)ccc1-3	3.04e+06 M⁻¹	> 1 µM	32.5 °C	–
COc1cc2nc3c(c4c2c(c1OC)N(C(=O)CN1CCN(C)CC1)CC4)Cc1cc(OCCCN)ccc1-3	–	> 1 µM	22.5 °C	2.78e+06 M⁻¹
COc1cc2nc3c(c4c2c(c1OC)NCC4)Cc1cc(O)ccc1-3	–	> 1 µM	4 °C	672000 M⁻¹
COc1cc2nc3c(c4c2c(c1OC)NCC4)Cc1cc(OCCN)ccc1-3	5.14e+06 M⁻¹	> 1 µM	14.8 °C	–
COc1cc2nc3c(c4c2c(c1OC)N(C(C)=O)CC4)Cc1cc(OCCN)ccc1-3	990000 M⁻¹	> 1 µM	7 °C	–
COc1ccc2c(c1)Cc1c-2nc2cc(OC)c(OC)c3c2c1CCN3	1700 M⁻¹	> 1 µM	0 °C	–
COc1cc2nc3c(c4c2c(c1OC)NCC4)Cc1cc(OCCCN2CCN(C)CC2)ccc1-3	301000 M⁻¹	0.0065 µM	10 °C	–
COc1cc2nc3c(c4c2c(c1OC)N(C(C)=O)CC4)Cc1cc(OCCCN2CCN(C)CC2)ccc1-3	3.58e+06 M⁻¹	> 1 µM	3.8 °C	–
COc1cc2nc3c(c4c2c(c1OC)N(C(C)=O)CC4)Cc1cc(O)ccc1-3	677000 M⁻¹	> 1 µM	3.1 °C	–
COc1cc2nc3c(c4c2c(c1OC)NCC4)CCc1cc(O)ccc1-3	1600 M⁻¹	> 1 µM	1.1 °C	–

Source: ChEMBL document CHEMBL1148358, “DNA binding to guide the development of tetrahydroindeno[1,2-b]pyrido[4,3,2-de]quinoline derivatives as cytotoxic agents” (J Med Chem, 2004)
